Tests used:
[1] = system: Mus musculus; test: Net log cell kill is an estimate of the number of cells that are killed by the compound was calculated at dose of 2.7 mg/kg on days 1; assay type: functional
Procedure, shortened: (§1)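 Net log cell kill in female CD2F1 mice given ip L1210 (1 × 10^5 cells, day 0) and iv tail-vein drug from day 1. It was calculated from treated-minus-control median day of death, less treatment duration, relative to tumor doubling time. Doubling time came from median days of death in titration groups of 10 mice implanted with 1 × 10^4 to 1 × 10^6 cells.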

[2] = system: Mus musculus; test: Net log cell kill is an estimate of the number of cells that are killed by the compound was calculated at dose of 1.8 mg/kg on days 1; assay type: functional; procedure, shortened: as §1
[3] = system: Mus musculus; test: Net log cell kill is an estimate of the number of cells that are killed by the compound was calculated at dose of 1.8 mg/kg on days 1,2; assay type: functional; procedure, shortened: as §1
[4] = system: Mus musculus; test: Net log cell kill is an estimate of the number of cells that are killed by the compound was calculated at dose of 1.8 mg/kg on days 1,5,9; assay type: functional; procedure, shortened: as §1
[5] = system: Mus musculus; test: In vivo antitumor studies were carried out on mice bearing L1210 murine leukemia cells, by administering intravenously the compound dose of 4.0 mg/kg on days 1; assay type: functional; details: route intravenous
Procedure, shortened: (§2)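 Female CD2F1 mice (12-week-old, five per group) given 1 × 10^5 L1210 ascites cells ip on day 0; cells were first passaged ip in DBA/2 mice. From day 1, freshly made drug in 25 mM sodium phosphate pH 7.4 was given iv by tail vein at 0.01 mL/g. Mean survival days were compared with untreated mice by ANOVA and Newman-Keuls.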

[6] = system: Mus musculus; test: Percent increase in life span was calculated by administering intravenously the compound dose of 1.8 mg/kg on days 1,5 and 9.; assay type: functional; details: route intravenous
Procedure, shortened: (§3)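 CD2F1 female mice bore ip L1210 (1 × 10^5 cells/mouse, day 0). Tail-vein iv dosing in 25 mM phosphate buffer pH 7.4 began on day 1. Percent increase in life span was calculated as (T − C)/C × 100, with T and C the median days of death for the treated and untreated groups.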

[7] = system: Mus musculus; test: Percent increase in life span was calculated by administering intravenously the compound dose of 1.8 mg/kg on days 1,8; assay type: functional; details: route intravenous; procedure, shortened: as §3
[8] = system: Mus musculus; test: Percent increase in life span was calculated by administering intravenously the compound dose of 2.7 mg/kg on days 1; assay type: functional; details: route intravenous; procedure, shortened: as §3
[9] = system: Mus musculus; test: Percent increase in life span was calculated by administering intravenously the compound dose of 2.7 mg/kg on days 1,2; assay type: functional; details: route intravenous; procedure, shortened: as §3
[10] = system: Mus musculus; test: Percent increase in life span was calculated by administering intravenously the compound dose of 2.7 mg/kg on days 1,5 and 9.; assay type: functional; details: route intravenous; procedure, shortened: as §3
[11] = system: Mus musculus; test: Percent increase in life span was calculated by administering intravenously the compound dose of 2.7 mg/kg on days 1,8; assay type: functional; details: route intravenous; procedure, shortened: as §3
[12] = system: Mus musculus; test: Percent increase in life span was calculated by administering intravenously the compound dose of 4.0 mg/kg on days 1; assay type: functional; details: route intravenous; procedure, shortened: as §3
[13] = system: Mus musculus; test: Percent increase in life span was calculated by administering intravenously the compound dose of 4.0 mg/kg on days 1,5 and 9.; assay type: functional; details: route intravenous; procedure, shortened: as §3
[14] = system: Mus musculus; test: Percent increase in life span was calculated by administering intravenously the compound dose of 4.0 mg/kg on days 1,8; assay type: functional; details: route intravenous; procedure, shortened: as §3
[15] = system: Mus musculus; test: Percent increase in life span was calculated by administering intravenously the compound dose of 1.8 mg/kg on days 1; assay type: functional; details: route intravenous; procedure, shortened: as §3
[16] = system: Mus musculus; test: Percent increase in life span was calculated by administering intravenously the compound dose of 1.8 mg/kg on days 1,2; assay type: functional; details: route intravenous; procedure, shortened: as §3
[17] = system: Mus musculus; test: Net log cell kill is an estimate of the number of cells that are killed by the compound was calculated at dose of 2.7 mg/kg on days 1,2; assay type: functional; procedure, shortened: as §1
[18] = system: Mus musculus; test: Net log cell kill is an estimate of the number of cells that are killed by the compound was calculated at dose of 2.7 mg/kg on days 1,5,9; assay type: functional; procedure, shortened: as §1
[19] = system: Mus musculus; test: Net log cell kill is an estimate of the number of cells that are killed by the compound was calculated at dose of 2.7 mg/kg on days 1,8; assay type: functional; procedure, shortened: as §1
[20] = system: Mus musculus; test: Net log cell kill is an estimate of the number of cells that are killed by the compound was calculated at dose of 4.0 mg/kg on days 1; assay type: functional; procedure, shortened: as §1
[21] = system: Mus musculus; test: Net log cell kill is an estimate of the number of cells that are killed by the compound was calculated at dose of 4.0 mg/kg on days 1,8; assay type: functional; procedure, shortened: as §1
[22] = system: Mus musculus; test: In vivo antitumor studies were carried out on mice bearing L1210 murine leukemia cells, by administering intravenously the compound dose of 1.8 mg/kg on days 1; assay type: functional; details: route intravenous; procedure, shortened: as §2
[23] = system: Mus musculus; test: In vivo antitumor studies were carried out on mice bearing L1210 murine leukemia cells, by administering intravenously the compound dose of 1.8 mg/kg on days 1,2; assay type: functional; details: route intravenous; procedure, shortened: as §2
[24] = system: Mus musculus; test: In vivo antitumor studies were carried out on mice bearing L1210 murine leukemia cells, by administering intravenously the compound dose of 1.8 mg/kg on days 1,5 and 9.; assay type: functional; details: route intravenous; procedure, shortened: as §2
[25] = system: Mus musculus; test: In vivo antitumor studies were carried out on mice bearing L1210 murine leukemia cells, by administering intravenously the compound dose of 1.8 mg/kg on days 1,8; assay type: functional; details: route intravenous; procedure, shortened: as §2
[26] = system: Mus musculus; test: In vivo antitumor studies were carried out on mice bearing L1210 murine leukemia cells, by administering intravenously the compound dose of 2.7 mg/kg on days 1; assay type: functional; details: route intravenous; procedure, shortened: as §2
[27] = system: Mus musculus; test: In vivo antitumor studies were carried out on mice bearing L1210 murine leukemia cells, by administering intravenously the compound dose of 2.7 mg/kg on days 1,2; assay type: functional; details: route intravenous; procedure, shortened: as §2
[28] = system: Mus musculus; test: In vivo antitumor studies were carried out on mice bearing L1210 murine leukemia cells, by administering intravenously the compound dose of 2.7 mg/kg on days 1,5 and 9.; assay type: functional; details: route intravenous; procedure, shortened: as §2
[29] = system: Mus musculus; test: In vivo antitumor studies were carried out on mice bearing L1210 murine leukemia cells, by administering intravenously the compound dose of 4.0 mg/kg on days 1,2; assay type: functional; details: route intravenous; procedure, shortened: as §2
[30] = system: Mus musculus; test: In vivo antitumor studies were carried out on mice bearing L1210 murine leukemia cells, by administering intravenously the compound dose of 4.0 mg/kg on days 1,5 and 9.; assay type: functional; details: route intravenous; procedure, shortened: as §2
[31] = system: Mus musculus; test: In vivo antitumor studies were carried out on mice bearing L1210 murine leukemia cells, by administering intravenously the compound dose of 4.0 mg/kg on days 1,8; assay type: functional; details: route intravenous; procedure, shortened: as §2
[32] = system: Mus musculus; test: In vivo antitumor studies were carried out on mice bearing L1210 murine leukemia cells, by administering intravenously the compound dose of 6.0 mg/kg on days 1; assay type: functional; details: route intravenous; procedure, shortened: as §2
[33] = system: Mus musculus; test: In vivo antitumor studies were carried out on mice bearing L1210 murine leukemia cells, by administering intravenously the compound dose of 2.7 mg/kg on days 1,8; assay type: functional; details: route intravenous; procedure, shortened: as §2
[34] = system: Mus musculus; test: Net log cell kill is an estimate of the number of cells that are killed by the compound was calculated at dose of 10 mg/kg on days 1,5,9; assay type: functional
[35] = system: Mus musculus; test: Percent increase in life span was calculated by administering intraperitoneally the compound dose of 10 mg/kg on days 1,5 and 9.; details: ip
[36] = system: Mus musculus; test: In vivo antitumor studies were carried out on mice bearing L1210 murine leukemia cells, by administering intraperitoneally the compound dose of 10 mg/kg on days 1,5 and 9.; details: route intraperitoneal

With `C(CCNCCCN1CC1)CNCCCN1CC1` the NLCK [1] was 3, the NLCK [2] was 4 and the NLCK [3] was 6. For the same molecule, the NLCK [4] was 2, the Life span [5] was 11 days and the ILS at 1.8 mg/kg [6] was 143%. For the same molecule, the ILS at 1.8 mg/kg [7] was 86%, the ILS at 2.7 mg/kg [8] was 42% and the ILS at 2.7 mg/kg [9] was 100%. It also gave an ILS at 2.7 mg/kg [10] of 171%, an ILS at 2.7 mg/kg [11] of 129% and an ILS at 4 mg/kg [12] of 57%. For the same molecule, the ILS at 4 mg/kg [13] was 14%, the ILS at 4 mg/kg [14] was 157% and the ILS at 1.8 mg/kg [15] was 57%. It also gave an ILS at 1.8 mg/kg [16] of 100%, an NLCK [17] of 6 and an NLCK [18] of 4. The NLCK [19] was 2, the NLCK [20] was 4 and the NLCK [21] was 4. The Mean survival [22] was 10.8 days, the Mean survival [23] was 14.8 days and the Mean survival [24] was 17.4 days. It also gave a Mean survival [25] of 12.6 days, a Mean survival [26] of 10.4 days and a Mean survival [27] of 13.2 days. The Mean survival [28] was 18.8 days, the Mean survival [29] was 5.4 days and the Mean survival [30] was 11 days. The Mean survival [31] was 17.2 days, the Mean survival [32] was 6.8 days and the Mean survival [33] was 15.2 days.

In the case of `S=P(N1CC1)(N1CC1)N1CC1` [THIOTEPA], the NLCK [34] is reported as 1, the ILS at 10 mg/kg [35] is reported as 114% and the Mean survival [36] is reported as 15.3 days.
